Experimental data: ChEMBL document CHEMBL4725468, “Identification of 3,5-Dimethylisoxazole Derivatives as BRD4 Inhibitors for the Treatment of Colorectal Cancer” (ACS Med Chem Lett, 2020)
Active and inactive are the calls of the source. No cut-off for these calls is given here.

How the values were obtained:
[1] = tested on: BXPC-3; assay: Antiproliferation activity against human BxPC3 cells assessed as reduction in cell viability at 2.5 uM incubated for 48 hrs by MTT assay relative to control; assay type: functional
In short: (§1)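 Single-concentration screen at 2.5 μM against BxPc3 and Mia-capa2 pancreatic cancer cells. Read-out is percent growth inhibition.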

[2] = target: Bromodomain-containing protein 4 (Homo sapiens, UniProt O60885); assay: Inhibition of BRD4 bromodomain1 (unknown origin) using peptide histone H4 (SGRGACKGGACKGLGAC-KGGAACKRHGSGSK-biotin) as substrate incubated for 15 mins followed by substrate addition measured after 1 hr by alphascreen assay
[3] = tested on: MIA PaCa-2; assay: Antiproliferation activity against human MIAPaCa2 cells assessed as reduction in cell viability at 2.5 uM incubated for 48 hrs by MTT assay relative to control; assay type: functional; in short: as §1
[4] = tested on: HCT-116; assay: Antiproliferation activity against human HCT116 cells assessed as reduction in cell viability at 2 uM incubated for 48 hrs by MTT assay relative to control; assay type: functional
In short: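 HCT116 colon cancer cells screened at a single 2.0 μM concentration. Read-out is percent growth inhibition.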

[5] = tested on: HCT-116; assay: Antiproliferation activity against human HCT116 cells assessed as reduction in cell viability incubated for 48 hrs by MTT assay; assay type: functional, cell-based; settings: HCT-116, 48 h
In short: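 HCT116 cells treated across a concentration gradient. IC50 was taken from dose–response curves, reported as mean ± SD of at least three independent experiments.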

[6] = tested on: HCT-116; assay: Induction of cell cycle arrest in human HCT116 cells assessed as accumulation at G0/G1 phase at 0.16 uM incubated for 48 hrs by flow cytometry; assay type: functional, cell-based
In short: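 HCT116 cells exposed to 0.16 μM for 48 h. Cell cycle phase distribution was measured, including the G0/G1 fraction.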

[7] = tested on: CT26; assay: Antitumor activity against mouse CT26 cells xenografted in C57BL/6 mouse assessed as tumor suppression at 20 mg/kg, ip administered for 14 days and measured every two days relative to control; settings: C57BL/6, CT26, ip, 336 h, read-out: GI
[8] = tested on: HCT-116; assay: Induction of apoptosis in human HCT116 cells assessed as downregulation of c-myc protein expression at 1 uM incubated for 48 hrs by western blot analysis; assay type: functional, cell-based
In short: (§2)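 HCT116 cells treated at 1 μM for 48 h. Bcl-2, HEXIM1, BRD4 and c-Myc protein levels were measured by western blot.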

[9] = tested on: HCT-116; assay: Induction of apoptosis in human HCT116 cells assessed as decrease in Bcl2 protein expression level at 1 uM incubated for 48 hrs by western blot analysis; assay type: functional, cell-based; in short: as §2
[10] = tested on: HCT-116; assay: Antiproliferation activity against human HCT116 cells assessed as reduction in cell viability for 12 days by crystal violet staining based plate clone-forming analysis; assay type: functional; settings: dose microM 0.008-0.165, time 12.0 day
In short: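 Plate colony-formation assay in HCT116 cells with 12 days of compound exposure at several concentrations.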

[11] = tested on: CT26; assay: Anticancer activity against […] xenografted in C57BL/6 mouse assessed as cell morphological changes measured at 20 mg/kg, iv administered for 14 days by hematoxylin staining based immunohistochemical analysis; assay type: functional, organism-based; settings: time 14.0 day
[12] = tested on: CT26; assay: Anticancer activity against mouse CT26 cells xenografted in C57BL/6 mouse assessed as decrease in […] expression at 20 mg/kg, ip administered for 14 days by hematoxylin staining based immunohistochemical analysis; settings: time 14.0 day
[13] = tested on: CT26; assay: Antitumor activity against […] xenografted in C57BL/6 mouse assessed as tumor suppression at 5 mg/kg, iv administered for 14 days and measured every two days relative to control; assay type: functional; settings: C57BL/6, CT26, iv, 336 h, time 14 day, read-out: GI
[14] = tested on: HCT-116; assay: Induction of apoptosis in human HCT116 cells assessed as upregulation of HEXIM1 protein expression at 1 uM incubated for 48 hrs by western blot analysis; assay type: functional, cell-based; in short: as §2
[15] = tested on: CT26; assay: Antitumor activity against […] xenografted in C57BL/6 mouse assessed as tumor suppression at 13.6 mg/kg, iv administered for 14 days and measured every two days relative to control; assay type: functional; settings: C57BL/6, CT26, iv, 336 h, time 14 day, read-out: GI
[16] = tested on: HCT-116; assay: Induction of apoptosis in human HCT116 cells assessed as upregulation of BRD4 expression at 1 uM incubated for 48 hrs by western blot analysis; assay type: functional, cell-based; in short: as §2
[17] = tested on: HCT-116; assay: Induction of apoptosis in human HCT116 cells assessed as activation of downstream effector Caspase 3 at 1 uM incubated for 48 hrs by western blot analysis; assay type: functional, cell-based
[18] = Toxicity in C57BL/6 mouse xenografted with mouse CT26 cells assessed as body weight at 20 mg/kg, ip administered for 14 days and measured every two days; settings: in vivo, 336 h
[19] = tested on: CT26; assay: Antitumor activity against […] xenografted in C57BL/6 mouse assessed as tumor suppression at 10 mg/kg, iv administered for 14 days and measured every two days relative to control; assay type: functional; settings: C57BL/6, CT26, iv, 336 h, time 14 day, read-out: GI
[20] = tested on: CT26; assay: Anticancer activity against mouse CT26 cells xenografted in C57BL/6 mouse assessed as upregulation in HEXIM1 expression at 20 mg/kg, ip administered for 14 days by hematoxylin staining based immunohistochemical analysis; settings: time 14.0 day
[21] = tested on: CT26; assay: Anticancer activity against mouse CT26 cells xenografted in C57BL/6 mouse assessed as decrease in c-myc expression at 20 mg/kg, ip administered for 14 days by hematoxylin staining based immunohistochemical analysis; settings: time 14.0 day

| SMILES | Activity [1] | IC50 [2] | Activity [3] | Activity [4] | IC50 [5] | also measured |
| --- | --- | --- | --- | --- | --- | --- |
| Cc1noc(C)c1-c1ccc2c(c1)C(c1ccccc1)N(Cc1cn(CCOCCOCCn3cc(CN4C(=O)Nc5ccc(-c6c(C)noc6C)cc5C4c4ccccc4)nn3)nn1)C(=O)N2 (stereo not drawn) | 21.8% | < 2.1 nM | 63.2% | 60.5% | – | – |
| Cc1noc(C)c1-c1ccc2c(c1)C(c1ccccc1)N(CCCCCCN1C(=O)N(C)c3ccc(-c4c(C)noc4C)cc3C1c1ccccc1)C(=O)N2C (stereo not drawn) | 44% | 42 nM | 70.9% | 59.7% | 1100 nM | – |
| Cc1noc(C)c1-c1ccc2c(c1)C(c1ccccc1)N(CCOCCOCCN1C(=O)N(C)c3ccc(-c4c(C)noc4C)cc3C1c1ccccc1)C(=O)N2C (stereo not drawn) | 7.1% | 31 nM | 67.3% | 43.4% | – | – |
| Cc1noc(C)c1-c1ccc2c(c1)C(c1ccccc1)NC(=O)N2C (stereo not drawn) | 11.2% | 32 nM | 59.1% | 14% | 3340 nM | Activity [6]: Active; inhibition in vivo at 20 mg/kg [7]: 11.5%; Activity [8]: Active; Activity [9]: Active; inhibition [10]: Active |
| Cc1noc(C)c1-c1ccc2c(c1)C(c1ccccc1)N(CCCCN1C(=O)N(C)c3ccc(-c4c(C)noc4C)cc3C1c1ccccc1)C(=O)N2C (stereo not drawn) | 46.4% | 13 nM | 68.2% | 59.3% | – | – |
| Cc1noc(C)c1-c1ccc2c(c1)C(c1ccccc1)N(Cc1cn(CCOCCOCCOCCn3cc(CN4C(=O)N(C)c5ccc(-c6c(C)noc6C)cc5C4c4ccccc4)nn3)nn1)C(=O)N2C (stereo not drawn) | 61.3% | 7.7 nM | 68.4% | 83.6% | 162 nM | Activity [6]: Active; Activity [11]: Active; Activity [12]: Active; inhibition in vivo at 5 mg/kg [13]: 68%; Activity [14]: Active; inhibition in vivo at 13.6 mg/kg [15]: 11.5%; inhibition in vivo at 20 mg/kg [7]: 56.1%; Activity [16]: Active; Activity [17]: Active; Activity [18]: Non-Toxic; Activity [8]: Active; Activity [9]: Active; inhibition in vivo at 10 mg/kg [19]: 33.8%; Activity [20]: Active; Activity [21]: Active; inhibition [10]: Dose-dependent effect |
| Cc1noc(C)c1-c1ccc2c(c1)C(c1ccccc1)N(CCCCCCCCCCN1C(=O)N(C)c3ccc(-c4c(C)noc4C)cc3C1c1ccccc1)C(=O)N2C (stereo not drawn) | 45.2% | – | 65.2% | 48.8% | – | – |
| Cc1sc2c(c1C)C(c1ccc(Cl)cc1)=N[C@@H](CC(=O)OC(C)(C)C)c1nnc(C)n1-2 | 9.1% | – | 56.2% | 23.2% | 4210 nM | – |
| Cc1noc(C)c1-c1ccc2c(c1)C(c1ccccc1)N(Cc1cn(CCOCCn3cc(CN4C(=O)N(C)c5ccc(-c6c(C)noc6C)cc5C4c4ccccc4)nn3)nn1)C(=O)N2C (stereo not drawn) | 23.2% | 4.2 nM | 64% | 49.6% | – | – |
| Cc1noc(C)c1-c1ccc2c(c1)C(c1ccccc1)N(Cc1cn(CCOCCOCCOCCn3cc(CN4C(=O)Nc5ccc(-c6c(C)noc6C)cc5C4c4ccccc4)nn3)nn1)C(=O)N2 (stereo not drawn) | 42.2% | < 2.1 nM | 66.4% | 60.4% | – | – |
| Cc1noc(C)c1-c1ccc2c(c1)C(c1ccccc1)N(CCCCCN1C(=O)N(C)c3ccc(-c4c(C)noc4C)cc3C1c1ccccc1)C(=O)N2C (stereo not drawn) | 27.9% | 56 nM | 71.3% | 52% | – | – |
| Cc1noc(C)c1-c1ccc2c(c1)C(c1ccccc1)N(Cc1cn(CCCCCCn3cc(CN4C(=O)Nc5ccc(-c6c(C)noc6C)cc5C4c4ccccc4)nn3)nn1)C(=O)N2 (stereo not drawn) | 37.1% | < 2.1 nM | 57.2% | 60.1% | – | – |
| Cc1noc(C)c1-c1ccc2c(c1)C(c1ccccc1)N(Cc1cn(CCn3cc(CN4C(=O)Nc5ccc(-c6c(C)noc6C)cc5C4c4ccccc4)nn3)nn1)C(=O)N2 (stereo not drawn) | 53% | < 2.1 nM | 62.2% | 60.3% | – | – |
| CCS(=O)(=O)Nc1ccc(Oc2ccc(F)cc2F)c(-c2cn(C)c(=O)c3[nH]ccc23)c1 [MIVEBRESIB] | 36.8% | 2.5 nM | 64.3% | 69.5% | 550 nM | – |
| Cc1noc(C)c1-c1ccc2c(c1)C(c1ccccc1)N(Cc1cn(CCOCCn3cc(CN4C(=O)Nc5ccc(-c6c(C)noc6C)cc5C4c4ccccc4)nn3)nn1)C(=O)N2 (stereo not drawn) | 52.1% | < 2.1 nM | 54.4% | 55.6% | – | – |
| Cc1noc(C)c1-c1ccc2c(c1)C(c1ccccc1)N(CCOCCOCCOCCN1C(=O)N(C)c3ccc(-c4c(C)noc4C)cc3C1c1ccccc1)C(=O)N2C (stereo not drawn) | 42.1% | 19 nM | 73.4% | 35.3% | – | – |
